Sampled rows, rich in hits. Any-hit rate of the full collection: about 4.5%.
OX1R antag-1 – OX1R (HCRTR1) antagonists, primary screen, fluorescence, CHO/OX1R cells, Fluo-8 calcium, orexin A; 330,000 tested, 0.43% active; Orexin/Hypocretin receptor type 1 (Homo sapiens), O43613; Fluo-8 calcium fluorescence; inhibition, % at 5 µM;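 active = inhibition above its plate's threshold, mean inhibition of all tested compounds on the plate plus 3 SD, cut at about 37% in these data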
Target sequence (O43613 whole entry, looked up): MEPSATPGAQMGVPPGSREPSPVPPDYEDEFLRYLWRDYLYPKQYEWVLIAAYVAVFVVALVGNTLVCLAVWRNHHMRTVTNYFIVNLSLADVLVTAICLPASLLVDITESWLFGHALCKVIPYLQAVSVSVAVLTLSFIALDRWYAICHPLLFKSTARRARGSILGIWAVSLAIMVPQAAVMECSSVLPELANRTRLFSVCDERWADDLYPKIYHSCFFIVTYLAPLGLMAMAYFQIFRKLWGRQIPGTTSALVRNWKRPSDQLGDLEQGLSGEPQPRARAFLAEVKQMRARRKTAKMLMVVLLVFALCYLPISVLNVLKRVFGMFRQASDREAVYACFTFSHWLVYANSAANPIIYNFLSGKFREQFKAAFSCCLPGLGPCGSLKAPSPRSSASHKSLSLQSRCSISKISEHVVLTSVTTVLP
TAAR1 antag – human TAAR1 antagonists, primary screen, Fluo-8 calcium fluorescence, CHO RD-HGA16 cells; AID 624466, 2012; 360,000 tested, 1.5% active; antagonist; inhibition, % at 3 µM; Trace amine-associated receptor 1 (Homo sapiens), Q96RJ0;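 active = inhibition above a per-plate cutoff, the mean inhibition of test compounds on that plate plus 3 SD, cut at about 49% in these data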
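Test system – hTAAR1-expressing CHO RD-HGA16 cells, Gα16-coupled · Reagent – β-PEA at EC80 concentration, post-compound challenge · Compound dosing – 3 µM, single point · Timing – 140 s kinetic read after compound, 140 s after agonist · Detection – Fluo-8 intracellular calcium dye fluorescence, real-time kinetic reads · Control set – DMSO and EC80 PEA controls · Repeats – n of 1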
GPR7 antag – GPR7 receptor antagonists, primary screen, cell-based, fluorescence, single concentration. inhibition, % at 4.4 µM. GPR7-expressing cells, fluorescence antagonist assay. 290,000 tested, 1.1% active. AID 1861, 2009; in the data active = inhibition above about 16%, passing the limit was not always enough;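 note: cells stimulated with the agonist NPW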
CHO parental Ca – ATP-evoked calcium signal inhibitors, parental CHO, primary screen, counter-screen for OX1R antagonist project, cell-based, fluorescence, Fluo-8 calcium dye | parental CHO-K1, ATP-induced calcium, Fluo-8 fluorescence | 330,000 tested, 0.63% active | inhibition, % at 5.6 µM;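 active = inhibition above that plate's mean sample inhibition plus 3 SD, cut at about 26% in these data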
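Material: Parental CHO cells | Reagent: ATP | Compound dosing: Single nominal dose of 5.6 µM per compound | Detection: Intracellular calcium via Fluo-8 no-wash fluorescent dye | Read-out: % inhibition of ATP-induced calcium mobilization | Benchmarks: Low control ATP plus DMSO, high control DMSO only | Replicates: Singlicate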
TAAR1 ag – human TAAR1 agonists, primary screen, Fluo-8 calcium fluorescence, CHO RD-HGA16 cells; Trace amine-associated receptor 1 (Homo sapiens), Q96RJ0; vehicle wells 0%, saturating PEA agonist 100%; activation, % at 3 µM; 360,000 tested, 0.99% active;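 active = activation above the mean activation of all test compounds in the run plus 3 SD, cut at about 38% in these data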
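Test system: RD-HGA16 (CHO) cells co-expressing Gα16 and hTAAR1; dosing: one-point dosing at 3 µM (nominal); timing: 17-24 h seeding, 75 min 37 °C dye, 30 min RT; signal: kinetic Fluo-8 calcium fluorescence; read-out basis: % activation relative to PEA EC100 response; controls: DMSO and PEA EC100; replicates: n 1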
OX1R antag-2 – antagonists of human orexin 1 receptor (OX1R). 330,000 tested, 1.8% active. inhibition, % at 6.6 µM. OX1R-expressing cells, FRET antagonist read-out. Orexin/Hypocretin receptor type 1 (Homo sapiens), O43613. AID 485270, 2010; in the data active = inhibition mostly above about 38%, no sharp cut-off; inactive = mostly below about 40%
OX1R Fluo8 conf – OX1R (HCRTR1) antagonists, confirmation, fluorescence, CHO/OX1R cells, Fluo-8 calcium, orexin A | orexin A calcium Fluo-8 fluorescence | inhibition, % at 5 µM | shares compounds with OX1R antag-1 | 1,100 tested, 38% active; in the data active = inhibition above about 29%
CHO Ca counter – ATP-evoked calcium inhibition in parental CHO, counter-screen for OX1R antagonist project, cell-based, fluorescence, CHO-K1, triplicate; shares compounds with OX1R antag-1; ATP-induced calcium, Fluo-8 fluorescence; inhibition, % at 5.6 µM; 1,100 tested, 9.3% active; AID 492965, 2010;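 active = inhibition above a per-plate limit, the mean inhibition of that plate's test compounds plus 3 SD, cut at about 25% in these data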
OX1R HTRF conf – OX1R (HCRTR1) antagonists, confirmation, cell-based, HTRF; shares compounds with OX1R antag-2; OX1R-expressing cells, HTRF antagonist assay; inhibition, % at 6.6 µM; 1,800 tested, 49% active; in the data active = inhibition above about 55%;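 note: CHO cells expressing OX1R stimulated with orexin A at about EC80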
CHO-K1 HTRF – signal inhibition in parental CHO-K1 cells, counter-screen for OX1R antagonist project, cell-based, HTRF | shares compounds with OX1R antag-2 | HTRF counterscreen | inhibition, % at 6.6 µM | 1,800 tested, 48% active; in the data active = inhibition above about 17%
A number is an active result; i = inactive; nt = not tested or not shown.

SMILES | OX1R antag-1 | TAAR1 antag | GPR7 antag | CHO parental Ca | TAAR1 ag | OX1R antag-2 | OX1R Fluo8 conf | CHO Ca counter | OX1R HTRF conf | CHO-K1 HTRF
C#CCSc1nc(-c2cccs2)ccc1C#N | i | i | i | i | i | i | nt | nt | nt | nt
Cc1c2ccccc2nc2c(F)c(N(C)C)c(F)c(F)c12 | 50 | i | i | i | i | 82 | 71 | i | 93 | i
Cc1cccc(OCCSc2nc3ccccc3n2CCC(=O)O)c1 | i | i | i | i | i | 97 | 35 | i | 83 | i
CC(C)N(Cc1ccccc1)C(=O)CN1C(=O)NC(Cc2ccccc2)(c2ccccc2)C1=O (stereo unspecified) | i | i | i | i | i | 81 | 42 | i | 87 | i
COc1cc(Cl)c(C)cc1Nc1ncccn1 | i | i | i | i | i | 82.2 | i | i | 73.9 | i
O=C(Nc1nnc([C@H]2C[C@H](O)[C@@H](CO)O2)s1)Nc1ccccc1Oc1ccccc1 | nt | i | nt | nt | i | nt | nt | nt | nt | nt
CCOc1ccc(N(CC(=O)NCCSCc2ccco2)S(=O)(=O)c2ccc(F)cc2)cc1 | i | i | i | i | i | i | nt | nt | nt | nt
CCCCNc1ccc2c(c1)OC[C@H](Cc1ccccc1)NS2(=O)=O | nt | i | nt | nt | i | nt | nt | nt | nt | nt
Cc1cc(NC(=O)CSc2nc(-c3cccs3)nc3ccccc23)no1 | 45 | i | nt | i | i | 62 | i | i | 82 | i
CC(C)CC1NC(=O)N(CC(=O)N(C)C2CCCCC2)C1=O (stereo unspecified) | i | i | nt | i | i | i | nt | nt | nt | nt
Cc1cccc(N(Cc2ccccc2)C(=O)c2cc(S(=O)(=O)N3CCOCC3)ccc2Cl)c1 | i | i | nt | i | i | i | nt | nt | nt | nt
Cn1nc(C2CC2)cc1NC(=O)C1(C)CCN1C(=O)Cc1ccc(-c2ccccc2)cc1 (stereo unspecified) | nt | i | nt | nt | i | nt | nt | nt | nt | nt
CC[C@]12c3[nH]c4cc(-c5ccco5)ccc4c3CCN1C(=O)[C@@H](CC(=O)NC/C=C(\C)CCC=C(C)C)C[C@@H]2C(=O)N1CCN(C(=O)c2ccco2)CC1 | 94 | nt | nt | i | nt | 58 | 74 | i | 76 | i
Cc1cc(C(=O)CN2C(=O)NC(C)(c3cc(F)ccc3F)C2=O)c(C)n1C1CC1 (stereo unspecified) | i | i | nt | i | i | i | nt | nt | nt | nt
O=C(Nc1cccc(F)c1)C1CCCN1S(=O)(=O)c1cccc2cccnc12 (stereo unspecified) | i | i | i | i | i | 71 | 31 | i | 89 | i
CCc1nc2c(OCCOc3ccc(F)cc3)cccn2c1N(C)C(=O)CC(C)C | nt | i | nt | nt | i | nt | nt | nt | nt | nt
COc1cc(Cn2nnc3ccccc32)cc(Br)c1O | i | i | i | i | i | i | nt | nt | nt | nt
Cc1ccsc1C(=O)OCC(=O)N(Cc1ccccc1)C(C)C | 40 | i | nt | i | i | 76 | i | i | 68 | i
CCOc1ccccc1N(CC(=O)NCCSCc1ccco1)S(=O)(=O)c1ccccc1 | 43 | 50 | i | i | i | 84 | 47 | i | 80 | i
COc1ccccc1C(=O)Nc1nc(-c2ccc(S(=O)(=O)N3CCOCC3)cc2)cs1 | i | 69.3 | i | i | i | 88.9 | 56.4 | 29.0 | 57.9 | i
CC(C)C[C@@H](COCc1ccc(C(F)(F)F)cc1)N1CCN(C(=O)c2ccc(C(F)(F)F)cc2)CCC1=O | nt | i | nt | nt | i | nt | nt | nt | nt | nt
CC(=O)OC[C@]1(OC(C)=O)C[C@@]23CC[C@H]4[C@@](C)(CCC[C@@]4(C)C(=O)O)[C@@H]2CC[C@@H]1C3 | i | i | i | i | i | i | nt | nt | nt | nt
COc1ccc(NC(=O)c2cc3c([nH]c4ccccc43)c(C)n2)cc1 | i | i | i | i | i | 96 | i | i | i | i
CN(CC(=O)Nc1ccc(Cl)c(C(F)(F)F)c1)C(=O)Cc1ccsc1 | i | i | nt | i | i | 49.5 | i | i | i | i
COc1ccccc1C(=O)Nc1nnc(-c2ccco2)s1 | 55.1 | i | i | i | i | 59.4 | i | i | 56.1 | i
SMILES | OX1R antag-1 | TAAR1 antag | GPR7 antag | CHO parental Ca | TAAR1 ag | OX1R antag-2 | OX1R Fluo8 conf | CHO Ca counter | OX1R HTRF conf | CHO-K1 HTRF
CCOc1ccccc1-c1nc(-c2ccc(NC(=O)c3ccc(Br)o3)cc2)no1 | i | i | i | i | i | 69 | i | i | 79 | 18
COc1c(C)cc(Br)cc1C(=O)Nc1ccc(Cc2ccncc2)cc1 | i | i | i | i | i | i | i | i | nt | nt
CN(/C(=N\S(=O)(=O)c1ccccc1)C(F)(F)F)c1ccccc1 | i | i | i | i | i | i | nt | nt | nt | nt
COc1ccc(CNC(=O)c2cccc(NC(=O)CC3SC(N4CCCCC4)=NC3=O)c2)cc1 (stereo unspecified) | i | i | nt | i | i | i | nt | nt | nt | nt
COc1ccccc1Nc1nc(N)nc(-c2cc3ccccc3o2)n1 | i | i | i | i | i | 77 | 31 | i | 65 | i
O=[N+]([O-])c1ccc(OCCOCCOc2ccc([N+](=O)[O-])cc2)cc1 | i | i | i | i | i | i | nt | nt | nt | nt
CCOC(=O)C1=NN(C(=O)COc2ccccc2)C(O)(c2ccc(Cl)cc2)C1 (stereo unspecified) | i | i | i | i | i | i | nt | nt | nt | nt
O=C(O)CSc1nc2ccccc2s1 | i | i | i | i | i | i | nt | nt | nt | nt
CCCCOc1ccc(S(=O)(=O)N2CCCCCC2)cc1 | i | i | i | i | i | i | i | i | nt | nt
Cc1ccc(N(CC(=O)NCCc2ccccc2)S(=O)(=O)c2c(C)noc2C)cc1 | 70 | i | i | i | i | 85 | 44 | i | 82 | i
COc1ccc(Oc2c(Cl)cnn(-c3ccc(F)cc3)c2=O)cc1 | i | i | i | i | i | i | nt | nt | nt | nt
